This is an account of results in ChEMBL document CHEMBL3352004, “(7-Benzyloxy-2,3-dihydro-1H-pyrrolo[1,2-a]indol-1-yl)acetic Acids as S1P1 Functional Antagonists” (ACS Med Chem Lett, 2014).

Values after ≈ are worked out from the molar mass of the structure shown.

Data set [1] deals with T1, Sphingosine 1-phosphate receptor 1 (Homo sapiens, UniProt P21453). Nature of the data set: Agonist activity at human S1P1 receptor assessed as cAMP accumulation by HTRF assay. The data set is classed as functional. The gist of the method: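 S1P1 engagement measured as cyclase activity in a homogeneous time-resolved fluorescence (HTRF) assay.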
In data set [2] the target is T1, Sphingosine 1-phosphate receptor 1. Nature of the data set: Agonist activity at human S1P1 receptor assessed as cAMP accumulation by HTRF assay relative to S1P. The data set is classed as functional.
For data set [3] the target is unchanged. Nature of the data set: Agonist activity at human S1P1 receptor by beta-arrestin recruitment assay. A general note: Activated receptors often draw arrestin, which recruitment assays turn into a signal.
Data set [4] addresses Sphingosine 1-phosphate receptor 2 (Homo sapiens, UniProt O95136). In words: Agonist activity at human S1P2 receptor by beta-arrestin recruitment assay.
Data set [5] addresses Sphingosine 1-phosphate receptor 3 (Homo sapiens, UniProt Q99500). In words: Agonist activity at human S1P3 receptor by beta-arrestin recruitment assay.
The target in data set [6] is T2, Sphingosine 1-phosphate receptor 4 (Homo sapiens, UniProt O95977).
T2 sequence (O95977 whole entry): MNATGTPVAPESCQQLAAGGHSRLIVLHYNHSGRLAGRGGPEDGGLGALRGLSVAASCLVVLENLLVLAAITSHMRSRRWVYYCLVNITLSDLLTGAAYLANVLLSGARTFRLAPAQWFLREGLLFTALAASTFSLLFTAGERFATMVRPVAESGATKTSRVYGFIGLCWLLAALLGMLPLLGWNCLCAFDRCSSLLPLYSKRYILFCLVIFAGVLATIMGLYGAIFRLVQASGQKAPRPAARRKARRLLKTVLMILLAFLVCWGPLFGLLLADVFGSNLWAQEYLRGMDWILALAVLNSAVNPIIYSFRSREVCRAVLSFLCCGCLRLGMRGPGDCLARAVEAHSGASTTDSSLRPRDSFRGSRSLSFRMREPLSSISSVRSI
Nature of the data set: Agonist activity at human S1P4 receptor by beta-arrestin recruitment assay.

The target in data set [7] is T3, Sphingosine 1-phosphate receptor 5 (Homo sapiens, UniProt Q9H228). Nature of the data set: Agonist activity at human S1P5 receptor by beta-arrestin recruitment assay.
The target of data set [8] is T1, Sphingosine 1-phosphate receptor 1. In words: Agonist activity at human S1P1 receptor by beta-arrestin recruitment assay relative to S1P.
Data set [9] can be described thus: Systemic clearance in Sprague-Dawley rat at 1 mg/kg, iv. The data set is classed as ADME, organism-based. On the set-up: dose 1 mg/kg, route intravenous. As to conditions: in vivo.
Data set [10] can be described thus: Volume of distribution at steady state in Sprague-Dawley rat at 1 mg/kg, iv. The data set is classed as ADME, organism-based. Also on record: dose 1 mg/kg, route intravenous. As to conditions: in vivo, read-out: Vdss.
A short description of data set [11]: Cmax in Sprague-Dawley rat at 1 mg/kg, po. The data set is classed as ADME, organism-based. As to conditions: in vivo. On the set-up: dose 1 mg/kg, route oral.
Data set [12] is described as follows: Tmax in Sprague-Dawley rat at 1 mg/kg, po. The data set is classed as ADME, organism-based. As to conditions: in vivo. On the set-up: dose 1 mg/kg, route oral.
Data set [13] can be described thus: AUC (0 to infinity) in Sprague-Dawley rat at 1 mg/kg, iv or at 1 mg/kg, po. The data set is classed as ADME, organism-based. Conditions: plasma.
The nature of data set [14]: Elimination half life in Sprague-Dawley rat at 1 mg/kg, po. The data set is classed as ADME, organism-based. Also on record: dose 1 mg/kg, route oral. Conditions: in vivo, read-out: beta t1/2 (converted).
Data set [15] is described as follows: Oral bioavailability in Sprague-Dawley rat at 1 mg/kg. The data set is classed as ADME, organism-based. Conditions: in vivo.
A short description of data set [16]: Ratio of drug level in brain to plasma in Sprague-Dawley rat. The data set is classed as ADME. Conditions: read-out: BPR. The essentials: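 Abbreviated rat CNS distribution: a single 1.0 mg/kg oral dose, with brain and plasma drug levels measured over 6 h. Brain-to-plasma ratio derived from these levels.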
Data set [17] is filed under the species Rattus norvegicus. Nature of the data set: Reduction in lymphocyte count in Sprague-Dawley rat. The data set is classed as functional, organism-based. The essentials:
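A PK/PD model relating plasma drug concentration to circulating lymphocyte counts was used to derive the plasma concentration that reduces lymphocytes by 50% (LL IC50, ng/mL).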

Data set [18] has as its target T4, Sphingosine 1-phosphate receptor 4 (Homo sapiens) (UniProt O95977).
T4 sequence (whole entry): T2 sequence (O95977 whole entry)
In words: Agonist activity at human S1P4 receptor by beta-arrestin recruitment assay relative to S1P.

For data set [19], the target named is T3, Sphingosine 1-phosphate receptor 5. Nature of the data set: Agonist activity at human S1P5 receptor by beta-arrestin recruitment assay relative to S1P.

A word on the EC50: it is the concentration giving half of the maximal effect. As a reminder, the Emax is the maximal effect, on the per cent scale that the assay sets. Broadly, the clearance is the rate of elimination divided by the concentration. For orientation: Cmax means the maximum level reached in the sampled fluid or tissue. As usually defined, the Tmax is the time at which the peak concentration occurs. The AUC(0-inf) is total exposure, with the tail of the curve extrapolated. A word on the bioavailability: it is the share of a dose that reaches the circulation, judged against a reference dose that is usually intravenous. A word on the IC50: it is the concentration that gives 50% inhibition. Low readings indicate greater potency, high ones weaker potency.

T1 sequence (P21453 whole entry): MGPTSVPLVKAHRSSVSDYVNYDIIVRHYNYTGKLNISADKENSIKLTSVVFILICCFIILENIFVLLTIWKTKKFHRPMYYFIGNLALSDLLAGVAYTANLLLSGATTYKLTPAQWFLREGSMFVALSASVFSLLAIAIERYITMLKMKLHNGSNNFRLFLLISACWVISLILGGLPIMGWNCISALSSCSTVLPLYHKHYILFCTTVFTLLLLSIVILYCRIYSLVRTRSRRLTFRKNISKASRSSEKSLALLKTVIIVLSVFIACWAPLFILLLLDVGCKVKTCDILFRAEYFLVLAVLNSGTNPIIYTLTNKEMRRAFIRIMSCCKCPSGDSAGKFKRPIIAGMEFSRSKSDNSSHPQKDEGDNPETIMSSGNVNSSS
T3 sequence (Q9H228 whole entry): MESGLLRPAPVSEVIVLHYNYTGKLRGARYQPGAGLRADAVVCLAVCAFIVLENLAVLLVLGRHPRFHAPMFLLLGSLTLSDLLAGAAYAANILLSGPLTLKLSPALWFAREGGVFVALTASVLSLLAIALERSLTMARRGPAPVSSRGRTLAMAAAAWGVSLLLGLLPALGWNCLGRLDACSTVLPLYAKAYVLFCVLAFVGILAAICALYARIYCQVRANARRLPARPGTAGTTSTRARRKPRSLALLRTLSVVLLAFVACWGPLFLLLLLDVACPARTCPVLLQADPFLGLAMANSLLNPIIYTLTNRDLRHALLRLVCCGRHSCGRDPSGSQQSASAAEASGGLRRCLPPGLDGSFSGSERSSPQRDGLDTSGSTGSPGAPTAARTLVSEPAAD
Sequence of Sphingosine 1-phosphate receptor 2 (O95136 whole entry): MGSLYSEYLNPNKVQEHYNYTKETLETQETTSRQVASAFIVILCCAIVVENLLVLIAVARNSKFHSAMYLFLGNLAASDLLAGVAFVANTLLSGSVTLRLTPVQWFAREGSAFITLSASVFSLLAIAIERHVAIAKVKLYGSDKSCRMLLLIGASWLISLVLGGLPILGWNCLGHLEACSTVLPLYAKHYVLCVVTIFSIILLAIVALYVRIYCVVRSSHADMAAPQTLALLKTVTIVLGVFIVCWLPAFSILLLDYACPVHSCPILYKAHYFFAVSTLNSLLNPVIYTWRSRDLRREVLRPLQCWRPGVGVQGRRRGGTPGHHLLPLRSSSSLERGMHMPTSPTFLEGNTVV
Sequence of Sphingosine 1-phosphate receptor 3 (Q99500 whole entry): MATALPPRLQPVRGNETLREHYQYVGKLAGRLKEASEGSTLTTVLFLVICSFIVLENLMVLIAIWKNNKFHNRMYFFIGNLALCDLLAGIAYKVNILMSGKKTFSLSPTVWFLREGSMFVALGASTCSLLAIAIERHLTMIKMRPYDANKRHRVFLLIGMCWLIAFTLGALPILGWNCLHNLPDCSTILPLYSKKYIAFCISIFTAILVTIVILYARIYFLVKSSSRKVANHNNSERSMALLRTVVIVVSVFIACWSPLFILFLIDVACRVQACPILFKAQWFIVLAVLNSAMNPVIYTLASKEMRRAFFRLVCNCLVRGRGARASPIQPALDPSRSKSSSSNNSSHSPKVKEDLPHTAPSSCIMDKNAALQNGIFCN

Regarding `O=C(O)CC1CCn2c1cc1cc(OCc3ccc(C4CCCC4)c(C(F)(F)F)c3)ccc12` (racemic) [listing 1 of 2 here], the EC50 in [1] stood at 0.095 nM.
As to `N#Cc1cc(COc2ccc3c(c2)cc2n3CCC2CC(=O)O)ccc1C1CCCC1` (racemic), in [1], the concentration for a half-maximal effect (EC50) came out at 0.49 nM. The Emax in [2] is 92%.
In the same order, the values of `O=C(O)CC1CCn2c1cc1cc(OCc3ccc(Cl)c(C(F)(F)F)c3)ccc12` (racemic) are 150 nM and 116%.
In the same order, the values of `N#Cc1ccc(COc2ccc3c(c2)cc2n3CCC2CC(=O)O)cc1C(F)(F)F` (racemic) are 83 nM and 104%.
In the case of `COc1ccc(COc2ccc3c(c2)cc2n3CCC2CC(=O)O)cc1C#N` (racemic), the EC50 in data set [1] stood at 38 nM. The Emax in [2] was found to be 122%.
The like results for `O=C(O)CC1CCn2c1cc1cc(OCc3ccc(OCF)c(C(F)(F)F)c3)ccc12` (racemic) were, in that order, 6.7 nM and 119%.
Consider `CC(C)Oc1ccc(COc2ccc3c(c2)cc2n3CCC2CC(=O)O)cc1C(F)(F)F` (racemic) [listing 1 of 2 here], for which, in data set [1], the EC50 was found to be 0.15 nM.
Same read-out and setting: as for `CC(C)Oc1ccc(COc2ccc3c(c2)cc2n3CCC2CC(=O)O)cc1C#N` (racemic) [listing 1 of 2 here], the figure is 0.15 nM.
As to `O=C(O)CC1CCn2c1cc1cc(OCc3ccc(OCC4CC4)c(C(F)(F)F)c3)ccc12` (racemic), the EC50 in data set [1] worked out at 1.1 nM. For the same molecule, in data set [2], the Emax was 100%.
Turning to `CC(C)Oc1ccc(COc2ccc3c(c2)cc2n3CCC2CC(=O)O)cc1C#N` (racemic) [listing 2 of 2 here], the maximal effect (Emax) in [2] was found to be 105%.
On the same count and under the same terms, as for `CC(C)Oc1ccc(COc2ccc3c(c2)cc2n3CCC2CC(=O)O)cc1C(F)(F)F` (racemic) [listing 2 of 2 here], the figure is 112%.
Same read-out and setting: to `O=C(O)CC1CCn2c1cc1cc(OCc3ccc(C4CCCC4)c(C(F)(F)F)c3)ccc12` (racemic) [listing 2 of 2 here] belongs 108%.
As for `CC(C)Oc1ccc(COc2ccc3c(c2)cc2n3CCC2CC(=O)O)cc1C(F)(F)F` (single isomer, unassigned; enantiomer 1) [listing 1 of 2 here], the EC50 in data set [1] is 0.067 nM; in [3] it was 8.6 nM; in [4] it was above 10000 nM; in data set [5], above 10000 nM; in data set [6], above 10000 nM; in data set [7] it was above 10000 nM.
On to `CC(C)Oc1ccc(COc2ccc3c(c2)cc2n3CCC2CC(=O)O)cc1C(F)(F)F` (single isomer, unassigned; enantiomer 1) [listing 2 of 2 here], for which the maximal response (Emax) in data set [2] stood at 107%; in [8], 108%.
Regarding `CC(C)Oc1ccc(COc2ccc3c(c2)cc2n3CCC2CC(=O)O)cc1C(F)(F)F` (single isomer, unassigned; enantiomer 2) [listing 1 of 2 here], the EC50 in data set [1] was 0.64 nM; in data set [3] it was 40 nM; in [4], above 10000 nM; in data set [5], above 10000 nM; in data set [6], above 10000 nM; in data set [7], above 10000 nM.
Take `CC(C)Oc1ccc(COc2ccc3c(c2)cc2n3CCC2CC(=O)O)cc1C(F)(F)F` (single isomer, unassigned; enantiomer 2) [listing 2 of 2 here]: the Emax in data set [2] was determined as 116%; in data set [8], 104%.
Take `O=C(O)CC1CCn2c1cc1cc(OCc3ccc(C4CCCC4)c(C(F)(F)F)c3)ccc12` (stereo in doubt; 12a) [listing 1 of 2 here]: the EC50 was 0.041 nM in data set [1]; 2.5 nM in data set [3]; above 10000 nM in data set [4]; above 10000 nM in data set [5]; 570 nM in data set [6]; 107 nM in [7]. Moreover, the clearance in data set [9] was 1.2 mL/min/kg. Moreover, the Vd in [10] stood at 0.986 L/kg. The Cmax in data set [11] came to 526 ng/mL. Also, the time of peak concentration (Tmax) in [12] stood at 2.67 h. This molecule also returned an AUC(0-inf) in data set [13] of 5430 ng·h/mL. Besides, the half-life in data set [14] was 9.16 h. Also, in [15], the bioavailability is 39%. Further, the Kp in data set [16] is 0.53. Besides, in data set [17], the IC50 was determined as 0.0241 µg/mL (≈ 0.0527 µM).
As to `O=C(O)CC1CCn2c1cc1cc(OCc3ccc(C4CCCC4)c(C(F)(F)F)c3)ccc12` (stereo in doubt; 12a) [listing 2 of 2 here], the maximum response (Emax) in [2] amounted to 97%; in data set [8] it was 105%; in data set [18] it was 47%; in [19], 83%.
Turning to `O=C(O)CC1CCn2c1cc1cc(OCc3ccc(C4CCCC4)c(C(F)(F)F)c3)ccc12` (stereo in doubt; 12b) [listing 1 of 2 here], the EC50 in data set [1] is 0.32 nM; in data set [3], 20 nM; in data set [4], above 10000 nM; in data set [5], above 10000 nM; in data set [6], 420 nM; in data set [7] it was 81 nM.
Take `O=C(O)CC1CCn2c1cc1cc(OCc3ccc(C4CCCC4)c(C(F)(F)F)c3)ccc12` (stereo in doubt; 12b) [listing 2 of 2 here]: the Emax in [2] came out at 100%; in data set [8] it was 100%; in data set [18] it was 49%; in [19], 59%.
On to `CC(C)Oc1ccc(COc2ccc3c(c2)cc2n3CCC2CC(=O)O)cc1C#N` (stereo in doubt; 19a) [listing 1 of 2 here], for which the EC50 in [1] is 0.13 nM; in data set [3], 11 nM; in [4], above 10000 nM; in data set [5], above 10000 nM; in data set [6], above 10000 nM; in [7] it was 410 nM. In data set [9], this molecule showed a clearance of 2.18 mL/min/kg. The Vd in data set [10] stood at 0.732 L/kg. Also, in [11], the concentration peaked (Cmax) at 569 ng/mL. For the same molecule, in data set [12], the Tmax stood at 2 h. Moreover, the AUC(0-inf) in data set [13] was determined as 3990 ng·h/mL. The half-life in data set [14] is 3.99 h. Besides, the bioavailability in data set [15] is 49.8%. For the same molecule, the Kp in data set [16] stood at 0.016. Half-maximal inhibition in data set [17] (IC50) was put at 0.21 µg/mL (≈ 0.519 µM).
Turning to `CC(C)Oc1ccc(COc2ccc3c(c2)cc2n3CCC2CC(=O)O)cc1C#N` (stereo in doubt; 19a) [listing 2 of 2 here], the maximum response (Emax) in [2] is 98%; in data set [8] it was 128%; in data set [19], 54%.
`CC(C)Oc1ccc(COc2ccc3c(c2)cc2n3CCC2CC(=O)O)cc1C#N` (stereo in doubt; 19b) [listing 1 of 2 here]: the half-maximal effective concentration (EC50) in [1] was 1.5 nM; in data set [3], 160 nM; in data set [4] it was above 10000 nM; in data set [5] it was above 10000 nM; in data set [6] it was above 10000 nM; in data set [7], 9800 nM.
As for `CC(C)Oc1ccc(COc2ccc3c(c2)cc2n3CCC2CC(=O)O)cc1C#N` (stereo in doubt; 19b) [listing 2 of 2 here], the Emax was 104% in data set [2], 122% in data set [8] and 133% in data set [19].
